Data on 29 compounds can be found in ChEMBL document CHEMBL1130141, “Mapping the peripheral benzodiazepine receptor binding site by conformationally restrained derivatives of 1-(2-chlorophenyl)-N-methyl-N-(1-methylpropyl)-3- isoquinolinecarboxamide (PK11195)” (J Med Chem, 1997).

The target of experiment [1] is T1, Translocator protein (Rattus norvegicus, UniProt P16257). The experiment is described as follows: In vitro displacement of [3H]PK11195 from the peripheral benzodiazepine receptor (PBR) in rat cortex. On the technique in general: Displacement assays read how much labelled ligand stays bound in the presence of the test substance.
Experiment [2] addresses T1, Translocator protein. The experiment is described as follows: In vitro binding affinity (pIC50) was tested against peripheral benzodiazepine receptor (PBR) in rat.
The target of experiment [3] is Translocator protein (Rattus norvegicus) (UniProt P16257). The experiment is described as follows: In vitro binding affinity (pIC50) for peripheral benzodiazepine receptor (PBR) in rat (inactive). The method, boiled down: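 Male CD rat cerebral cortex, stored at -80°C, homogenized in ice-cold 50 mM PBS pH 7.4 with 100 mM NaCl and washed by centrifugation. Membranes used at 2.3 mg tissue per sample with 1 nM [3H]PK11195 for 120 min at 4°C, then filtered on GF/B and counted by scintillation. Nonspecific binding defined with 1 µM PK11195. IC50 from curve fitting of 6 concentrations.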

As a reminder, the pIC50 is the negative decadic logarithm of the IC50, by convention in mol/L. Low values mean a high IC50, high ones a low IC50.

SMILES strings stand for the structures. pIC50: −log10 of the molar value. The source made the active and inactive calls. The rule behind the calls is not given here.

T1 sequence (P16257 whole entry, looked up): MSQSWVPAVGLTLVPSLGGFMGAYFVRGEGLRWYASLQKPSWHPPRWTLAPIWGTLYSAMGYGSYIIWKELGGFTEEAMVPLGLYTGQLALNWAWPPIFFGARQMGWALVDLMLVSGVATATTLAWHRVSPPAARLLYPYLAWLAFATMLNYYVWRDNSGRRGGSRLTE
Translocator protein (Rattus norvegicus), sequence (P16257 whole entry, looked up): as above

Consider `Cc1c(C(=O)NCc2ccccc2)nc2ccccc2c1-c1ccccc1`, for which the pIC50 at Translocator protein [1] and at Translocator protein [2] was 5.92 throughout.
Turning to `CCC(C)N1CCCc2c(nc3ccccc3c2-c2ccccc2)C1=O` (stereo not given), the negative logarithm of the IC50 (pIC50) at Translocator protein [1] and at Translocator protein [2] was 5.92 each time.
For the compound `CCC(C)N(C)C(=O)c1nc2ccccc2c(-c2ccccc2)c1C` (stereo not given), the pIC50 on Translocator protein [1] and on Translocator protein [2] was 8.68 throughout.
In the case of `Cc1c(C(=O)N(C)Cc2ccccc2)nc2ccccc2c1-c1ccccc1`, the pIC50 on Translocator protein [1] and on Translocator protein [2] was 8.68 throughout.
As to `CCC(C)N(C)C(=O)c1nc(-c2ccccc2)c2ccccc2c1C` (stereo not given), the pIC50 was 7.96 at Translocator protein [1] and 7.95 at Translocator protein [2].
The compound `CCC(C)N1Cc2c(nc3ccccc3c2-c2ccccc2F)C1=O` (stereo not given) showed a negative-log IC50 (pIC50) at Translocator protein [1] of less than 5.00.
`O=C1c2nc(-c3ccccc3)c3ccccc3c2CN1Cc1ccccc1`: the negative-log IC50 (pIC50) at Translocator protein [1] and at Translocator protein [2] was 6.32 each time.
`O=C1c2nc3ccccc3c(-c3ccccc3)c2CN1Cc1ccccc1` showed a negative-log IC50 (pIC50) on Translocator protein [1] of less than 5.00.
Take `CCC(C)N1CCCc2c(nc(-c3ccccc3)c3ccccc23)C1=O` (stereo not given): the results for the pIC50 on Translocator protein [1] and at Translocator protein [2] were 6.11 and 6.10, respectively.
Regarding `CCC(C)N1CC=Cc2c(nc(-c3ccccc3)c3ccccc23)C1=O` (stereo not given), the pIC50 at Translocator protein [1] and at Translocator protein [2] was 6.31 throughout.
Regarding `Cc1c(C(=O)N(C)Cc2ccc(Cl)cc2)nc2ccccc2c1-c1ccccc1F`, the pIC50 at Translocator protein [1] and on Translocator protein [2] was 8.47 in each case.
`CCCCC1c2c(nc3ccccc3c2-c2ccccc2)C(=O)N1Cc1ccccc1` (stereo not given): the pIC50 at Translocator protein [1] and at Translocator protein [2] was 6.09 in each case.
Turning to `O=C1c2nc(-c3ccccc3)c3ccccc3c2C=CCN1Cc1ccccc1`, the figures for the pIC50 on Translocator protein [1] and at Translocator protein [2] were 7.35 and 7.34, respectively.
With `CCC(C)NC(=O)c1nc2ccccc2c(-c2ccccc2)c1C` (stereo not given), the negative logarithm of the IC50 (pIC50) on Translocator protein [1] and at Translocator protein [2] was 6.64 in each case.
`CCC(C)N1Cc2c(nc(-c3ccccc3)c3ccccc23)C1=O` (stereo not given): the pIC50 at Translocator protein [1] and on Translocator protein [2] was 6.21 each time.
In the case of `CCC(C)NC(=O)c1nc2ccccc2c(-c2ccccc2F)c1C` (stereo not given), the negative-log IC50 (pIC50) on Translocator protein [1] and on Translocator protein [2] was 7.89 each time.
In turn, `CCC(C)N1Cc2c(nc3ccccc3c2-c2ccccc2)C1=O` (stereo not given) showed a pIC50 on Translocator protein [1] of less than 5.00. Further, in experiment [3], the “Log IC50” value is “inactive”.
Take `Cc1c(C(=O)N(C)Cc2ccc(Cl)cc2)nc2ccccc2c1-c1ccccc1`: the pIC50 at Translocator protein [1] and on Translocator protein [2] was 8.01 in each case.
`CCC(C)N(C)C(=O)c1nc2ccccc2c(-c2ccccc2F)c1C` (stereo not given): the pIC50 on Translocator protein [1] and at Translocator protein [2] was 8.54 throughout.
Regarding `Cc1c(C(=O)NCc2ccc(Cl)cc2)nc2ccccc2c1-c1ccccc1F`, the pIC50 on Translocator protein [1] and at Translocator protein [2] was 6.57 throughout.
On to `Cc1c(C(=O)N(C)Cc2ccccc2)nc(-c2ccccc2)c2ccccc12`, for which the negative-log IC50 (pIC50) on Translocator protein [1] and on Translocator protein [2] was 8.51 throughout.
Take `CCC(C)NC(=O)c1nc(-c2ccccc2)c2ccccc2c1C` (stereo not given): the negative logarithm of the IC50 (pIC50) on Translocator protein [1] and on Translocator protein [2] was 6.26 throughout.
Turning to `CN(Cc1ccccc1)C(=O)c1nc2ccccc2c2c1OCCc1ccccc1-2`, the pIC50 on Translocator protein [1] and at Translocator protein [2] was 8.00 each time.
`CN1CCCc2c(nc3ccccc3c2-c2ccccc2)C1=O`: on Translocator protein [1], the negative logarithm of the IC50 (pIC50) is less than 5.00.
`O=C1c2nc3ccccc3c(-c3ccccc3)c2CCCN1Cc1ccccc1`: the pIC50 on Translocator protein [1] and on Translocator protein [2] was 6.77 throughout.
Regarding `COc1ccc(N(C)C(=O)c2nc3ccccc3c(-c3ccccc3)c2C)cc1`, the pIC50 at Translocator protein [1] and at Translocator protein [2] was 8.06 each time.
For `Cc1c(C(=O)NCc2ccc(Cl)cc2)nc2ccccc2c1-c1ccccc1`, the pIC50 on Translocator protein [1] and at Translocator protein [2] was 5.77 each time.
Consider `Cc1c(C(=O)N(C)c2ccc(Cl)cc2)nc2ccccc2c1-c1ccccc1`, for which the pIC50 on Translocator protein [1] and at Translocator protein [2] was 8.19 each time.
With `CN(Cc1ccccc1)C(=O)c1nc2ccccc2c2c1CCc1ccccc1-2`, the pIC50 on Translocator protein [1] and on Translocator protein [2] was 8.05 each time.
